C2C12 statin: suppressors of statin myotoxicity in C2C12 myotubes, primary screen, cell-based, single point, plate reader; 330,000 compounds, 0.78% hits; rescue of ATP level, % at 7.49 µM; C2C12 myotubes + simvastatin, ATP luminescence, 48 h; scaled: DMSO 0, geranylgeraniol control 100;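 active = mean ATP rescue above about 67%, or every replicate alone reaching that limit, limit read from the data, passing the limit was not always enough; inconclusive = no clear call, values can overlap the other calls; inactive = mean under the limit and some replicate under it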;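 note: myotubes were challenged with 10 µM simvastatin during compound exposure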
SR-BI DiI-HDL act: activators of SR-BI mediated DiI-HDL uptake, primary screen, ldlA[mSR-BI] CHO cells, DiI fluorescence. 320,000 compounds, 0.096% hits. 3 h; 100 = double the neutral-control signal. AID 504775, 2011. activation, % at 12.5 µM;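 active = mean replicate activation of at least 60% and every replicate at or above 60%; inconclusive = mean or all-replicate condition met, but not both; inactive = mean below 60% and not all replicates reaching 60%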;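 note: 0% = median plate neutral-control signal and 100% = twice that signal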
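system = CHO ldlA[mSR-BI] cells, LDL receptor-null, SR-BI overexpressing | medium = Ham's F12 with 0.5% BSA, HEPES 25 mM, pH 7.4 | probe or stimulus = DiI-HDL 10 µg/mL | compound dosing = single-point compound dose | incubation = compound exposure 3 h, 37 °C | technique = DiI fluorescence, bottom read | read-out = cell-associated DiI fluorescence as measure of HDL uptake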
SR-BI DiI inh: inhibitors of SR-BI mediated HDL lipid uptake, primary screen, ldlA[mSR-BI] cells, fluorescence, single point; Scavenger receptor class B member 1 (Mus musculus), Q61009; ldlA[mSR-BI] CHO cells, DiI-HDL uptake fluorescence, 3 h; inhibition, % at 12.5 µM; 320,000 compounds, 0.96% hits; AID 488896, 2010;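 active = mean replicate inhibition of at least 70% and a set share of replicates each scoring 70 or more; inconclusive = meets just one of the two criteria; inactive = fails both criteria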;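 note: 0% = median of neutral control wells and 100% = median of positive control wells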
Target sequence (Q61009 whole entry, looked up): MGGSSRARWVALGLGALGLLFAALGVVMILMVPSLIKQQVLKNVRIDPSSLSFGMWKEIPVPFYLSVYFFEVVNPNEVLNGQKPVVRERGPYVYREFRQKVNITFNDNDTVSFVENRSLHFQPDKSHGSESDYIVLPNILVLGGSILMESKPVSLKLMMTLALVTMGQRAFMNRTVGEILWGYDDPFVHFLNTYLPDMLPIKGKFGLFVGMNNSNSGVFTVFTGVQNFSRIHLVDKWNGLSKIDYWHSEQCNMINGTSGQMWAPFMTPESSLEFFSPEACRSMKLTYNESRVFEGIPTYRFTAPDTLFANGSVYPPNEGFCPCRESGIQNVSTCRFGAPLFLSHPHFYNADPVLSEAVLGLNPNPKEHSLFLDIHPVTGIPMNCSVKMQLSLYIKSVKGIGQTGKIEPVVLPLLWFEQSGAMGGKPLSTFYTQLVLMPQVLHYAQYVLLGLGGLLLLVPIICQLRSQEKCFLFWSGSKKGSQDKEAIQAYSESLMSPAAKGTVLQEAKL
Vif imaging: HIV Vif self-association inhibitors, primary screen, imaging, HEK293T, single point. HEK293T cells, Vif self-association by quenched fluorescence, 24 h. inhibition, % at 7.49 µM. 340,000 compounds, 0.35% hits. AID 602346, 2012; in the data active = inhibition above about 50%, passing the limit was not always enough; inconclusive = no clear call, values can overlap the other calls; inactive = below about 31%
* hit, by the source's call; i = inactive; ? = inconclusive; / = no result given. Most compounds without a hit are left out; they make up all but 1.7% or so of the library.

SMILES	C2C12 statin	SR-BI DiI-HDL act	SR-BI DiI inh	Vif imaging
O=C(CCCCn1c(=O)[nH]c2ccccc2c1=O)N1CCN(c2cccc(C(F)(F)F)c2)CC1	12	-3	3	/
O=C(Nc1ccc(N2CCOCC2)cc1)c1cc(-c2ccncc2)nc2ccccc12	/	-62	62	-2
CC(C)NC(=O)N(C)C[C@H]1OCCCC[C@@H](C)Oc2ccc(NC(=O)NC3CCCCC3)cc2C(=O)N([C@H](C)CO)C[C@@H]1C	-15	/	/	/
C[C@H]1CN([C@@H](C)CO)C(=O)c2cccc(N(C)C)c2O[C@@H]1CN(C)Cc1ccc(Cl)c(Cl)c1	95*	/	/	/
O=C1c2cccc3cccc(c23)C(=O)N1CC1CCN(CC(O)COCc2ccc3c(c2)OCO3)CC1 (configuration not stated)	/	-70	70*	-2
Oc1ccc(Br)cc1-c1cc(-c2ccccc2)n[nH]1	/	-48	48	-3
NNC(=O)c1oc2nc(-c3ccc(Cl)cc3)cc(-c3ccccc3)c2c1N	38	-106	106*	-4
O=C(COC(=O)C1CC2C=CC1C2)NCCc1ccccc1 (configuration not stated)	4	240*	-240	-7
CNc1cc(NS(=O)(=O)c2ccc(N)cc2)nc(NC)n1	4	5	-5	53*
O=C(C[C@H]1CC[C@@H]2[C@H](COC[C@H](O)CN2C(=O)c2ccc(F)cc2)O1)N1CCOCC1	2	/	/	/
COc1ccc(C(=O)Nc2oc(-c3ccccc3)c(-c3ccccc3)c2C#N)cc1	/	-83	83*	-19
CC(C)NC(=O)N(C)C[C@H]1Oc2cc(C#CC(C)(C)O)ccc2S(=O)(=O)N([C@H](C)CO)C[C@H]1C	-9	/	/	/
C[C@@H]1CN([C@@H](C)CO)C(=O)Cc2cc(NC(=O)C3CCCCC3)ccc2O[C@H]1CN(C)Cc1ccc(Oc2ccccc2)cc1	88*	/	/	/
N#Cc1ccccc1NC(=O)C1SC(=Nc2ccccc2)C(C(=O)Nc2ccc(Cl)cc2)=C1N (configuration not stated)	-8	-108	108*	-21
CCOC(=O)c1[nH]c(C)c(C(=O)NCC2CCCO2)c1C (configuration not stated)	75*	-1	1	10
CC(C)CC#Cc1cnc2c(c1)C(=O)N([C@H](C)CO)C[C@@H](C)[C@H](CN(C)S(=O)(=O)c1cn(C)cn1)O2	14	/	/	/
Cc1cccc(C(=O)Nc2cc(NC(=O)c3cccs3)ccc2C)c1	-27	-74	74*	-1
O=C(/C(=C\c1ccccc1)c1nc2ccccc2[nH]1)c1ccc(Cl)cc1	/	-7	7	2
N#Cc1c(/N=C/c2cccs2)sc2c1CCC2	3	-13	13	6
N#C[C@H]1N[C@@H](CO)[C@H]1c1ccccc1	15	/	/	/
CC(=O)C[C@H](O)CC(=O)[C@H]1OC(=O)CCCCC/C=C/Cc2ccccc21	9	-4	4	4
CCCNC(=O)N1[C@@H]2CN(C(=O)Nc3ccc(F)cc3)c3ccccc3[C@@H]2[C@@H]1CO	-9	/	/	/
COc1ccc(OC)c(-c2oc3ccccc3c(=O)c2O)c1	-13	-6	13	5
CN1CCN(C(=O)C[C@@H]2CC[C@@H]3[C@H](COC[C@@H](O)CN3C(=O)Nc3ccc(F)cc3)O2)CC1	-10	/	/	/
CCCCc1ccc(N=N/C(C(=O)Nc2cc(OC)c(NC(C)=O)cc2OC)=C(/C)O)cc1	/	-87	87*	6
SMILES	C2C12 statin	SR-BI DiI-HDL act	SR-BI DiI inh	Vif imaging
COc1ccc(NC(=O)N2C[C@H]3[C@@H](c4ccccc42)[C@H](CO)N3C(=O)C2CCCCC2)cc1	-2	/	/	/
Cn1c(=O)[nH]c(=O)c2c1nc(CN1CCN(c3cccc(Cl)c3)CC1)n2CCc1ccccc1	92*	17	-17	1
CC1=[N+](C)c2ccc3ccccc3c2C1(C)C	/	223*	-223	0
CCC(=O)N1CCN(c2ccc(Cl)cc2NC(=O)c2ccc3c(c2)OCCO3)CC1	12	-41	41	-5
C[C@@H]1CCCCO[C@@H](CN(C)Cc2ccc3c(c2)OCO3)[C@@H](C)CN([C@@H](C)CO)C(=O)c2cc(NC(=O)CCCN(C)C)ccc2O1	-8	/	/	/
CCCn1nnnc1SCC(=O)N1CCCCC1	3	2	-2	57*
CC(C)Nc1c(N)c(=O)oc2ccccc12	5	24	-24	59*
CSc1ccc(C(C(C(=O)c2cccs2)N2CCOCC2)N2CCOCC2)cc1 (configuration not stated)	77*	65*	-65	8
O=C(Nc1ccc(Cl)cc1)N[C@@H]1c2c(ccc3ccccc23)OC[C@@H]1CO	4	-82	82*	-8
CC(C)C(=O)N=C1SC2CS(=O)(=O)CC2N1Cc1ccccc1 (configuration not stated)	/	-3	3	55*
COc1ccc(S(=O)(=O)N(C)C[C@H]2Oc3c(NC(=O)NC4CCCCC4)cccc3C(=O)N([C@H](C)CO)C[C@H]2C)cc1	4	/	/	/
O=C(CCN1C(=O)c2cccc3cccc(c23)C1=O)N1CCN(Cc2ccc3c(c2)OCO3)CC1	-2	-74	74*	-16
CCC(=O)N1[C@H](C(=O)N(C)C)[C@@H](CO)[C@@H]2Cn3c(ccc(-c4ccccc4)c3=O)[C@@H]21	18	/	/	/
Cc1nc(C)c(-c2nnc(-c3ccc(C(C)(C)C)cc3)o2)cc1C(=O)NN	/	-81	81*	2
O=C(Nc1ccc(-c2nc3ccccc3o2)cc1)c1ccc(N2CCOCC2)c([N+](=O)[O-])c1	/	-81	81*	-12
COc1ccc(-c2cc3cc(OC)c(OC)cc3c(C)n2)cc1	-25	-43	80*	-10
CCC(=O)Nc1ccc2c(c1)C(=O)N(C)C[C@H](OC)[C@H](C)CN(CC1CC1)[C@H](C)CO2	0	/	/	/
O=C(COC(=O)c1cc([N+](=O)[O-])ccc1N1CCOCC1)c1ccc(Br)cc1	9	-79	79*	31
COc1ccc(C(=O)N/N=C/c2ccccc2OC(=O)c2ccccc2)cc1	7	-27	27	?
COc1ccc(CNC(=O)c2ccc(Cl)c(NC3=NC4CS(=O)(=O)CC4S3)c2)cc1 (configuration not stated)	6	1	-1	10
CCOC(=O)c1ccccc1NC(=O)COC(=O)C1CC(=O)N(CCc2ccccc2)C1 (configuration not stated)	-14	21	-21	-1
CCN(CC)S(=O)(=O)c1cc(NC(=O)NCCCl)ccc1C	-5	/	/	0
CN1[C@@H]2c3ccc(C4=CCCC4)c(=O)n3C[C@H]1[C@H](CO)[C@H]2C(=O)N1CCOCC1	-12	/	/	/
COc1ccc(Cn2nnnc2CN2CCOCC2)cc1	11	22	-22	-2

Screening data (PubChem)
